Source: PubChem
An excerpt weighted towards active compounds, which were near 3% of everything screened.
TAAR1 agonist: human TAAR1 agonism | CHO RD-HGA16 TAAR1, Fluo-8 calcium fluorescence; vehicle wells 0%, saturating PEA agonist 100% | Q96RJ0 | 360,000 tested, 0.99% active | activation, % at 3 µM;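 active means activation above the mean activation of all test compounds in the run plus 3 SD, cut at about 38% in these data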
Target sequence (Q96RJ0 whole entry, looked up): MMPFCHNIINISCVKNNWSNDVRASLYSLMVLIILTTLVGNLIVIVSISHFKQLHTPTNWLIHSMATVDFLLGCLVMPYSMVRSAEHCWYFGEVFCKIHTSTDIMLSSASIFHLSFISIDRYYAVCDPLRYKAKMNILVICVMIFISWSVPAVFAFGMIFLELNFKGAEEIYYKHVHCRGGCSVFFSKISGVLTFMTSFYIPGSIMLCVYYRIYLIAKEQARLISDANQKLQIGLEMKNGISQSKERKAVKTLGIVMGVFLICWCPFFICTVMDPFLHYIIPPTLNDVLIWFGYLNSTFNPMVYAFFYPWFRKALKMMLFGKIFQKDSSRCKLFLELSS
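Assay system: CHO-derived RD-HGA16 cells with stable Gα16 and human TAAR1; timing: 17-24 h seeding, 75 min 37 °C dye, 30 min RT; read-out: % activation from peak over basal fluorescence ratio, DMSO-to-PEA scaled; measured by: kinetic Fluo-8 calcium fluorescence; benchmarks: low control DMSO, high control PEA (EC100); doses: 3 µM single concentration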
CHRM4 agonist: CHRM4 agonism in calcium assay; P08173; CHO-K1 hM4/Gqi5, Fluo-8 calcium fluorescence; vehicle 0%, full acetylcholine response 100%; activation, % at 3 µM; 360,000 tested, 0.14% active;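 active means activation above the run mean over all test wells plus 3 SD, cut at about 32% in these data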;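 further: peak over basal fluorescence ratio per well then scaled between controls; 0% = DMSO wells and 100% = acetylcholine at EC100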
CHRM4 antagonist: CHRM4 antagonism in calcium assay; P08173; inhibition, % at 3 µM; CHO-hM4 cells, ACh EC80, Fluo-8 calcium fluorescence; 360,000 tested, 0.73% active;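 active means inhibition above its plate's cutoff, the mean inhibition of sample wells plus 3 SD, cut at about 27% in these data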;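 further: 0% = acetylcholine EC80 with DMSO and 100% = DMSO without agonist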
TAAR1 antag: human TAAR1 antagonism; Q96RJ0; CHO RD-HGA16 TAAR1, Fluo-8 calcium fluorescence, antagonist; inhibition, % at 3 µM; 360,000 tested, 1.5% active;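 active means inhibition above a per-plate cutoff, the mean inhibition of test compounds on that plate plus 3 SD, cut at about 49% in these data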;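 further: 0% = DMSO plus EC80 beta-PEA response and 100% = DMSO alone without agonist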
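Test system: hTAAR1-expressing CHO RD-HGA16 cells, Gα16-coupled; Probe or stimulus: EC80 β-phenethylamine stimulus; Compound dosing: single nominal final test compound concentration of 3 µM; Timing: 140 s kinetic read after compound, 140 s after agonist; Signal: Fluo-8 calcium-sensitive fluorescence; Measure: % inhibition of agonist calcium response; Controls: DMSO and EC80 PEA controls.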
CHRM4 PAM: positive allosteric modulators of human muscarinic M4 receptor; activation, % at 3 µM; CHO-K1 hM4/Gqi5, Fluo-8 calcium fluorescence, ACh EC20; 0% = ACh EC20, 100% = maximal ACh; AID 624126; 360,000 tested, 0.4% active; P08173;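 active means activation above its plate's cutoff, the mean activation of sample wells plus 3 SD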
TAAR1 ag conf: confirmation of human TAAR1 agonists; shares compounds with TAAR1 agonist; CHO RD-HGA16 TAAR1, Fluo-8 calcium fluorescence; scaled: DMSO 0%, maximal phenethylamine 100%; activation, % at 3 µM; 2,400 tested, 82% active; AID 651783;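 active means activation above a cutoff set at the run's mean compound activation plus 3 SD, cut at about 39% in these data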
Ga16 ag counter: nonselective agonism, TAAR1 counter-screen; CHO-Ga16 parental, Fluo-8 calcium fluorescence; normalized to maximal ATP response, DMSO zero; activation, % at 3 µM; AID 651787; shares compounds with TAAR1 agonist; 2,400 tested, 50% active;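 active means activation above the run cutoff, the mean activation over all tested wells plus 3 SD, cut at about 12% in these data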;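 further: 0% = DMSO wells and 100% = maximal ATP response on the peak over basal ratio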
TAAR1 desensitize: TAAR1 response desensitization, agonist counter-screen | shares compounds with TAAR1 agonist | CHO RD-HGA16 hTAAR1, Fluo-8 calcium, beta-PEA response inhibition | inhibition, % at 3 µM | 2,400 tested, 46% active | AID 651951;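 active means inhibition above the run cutoff, the mean inhibition of all test compounds plus 3 SD, cut at about 49% in these data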;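 further: beta-PEA stimulus applied at its EC80; loss of beta-PEA calcium signal after compound pretreatment read as receptor desensitization; 0% = DMSO with beta-PEA at EC80 and 100% = DMSO alone without agonist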
Ga16 nonsel ant: nonselective Ga16 antagonism, counter-screen. shares compounds with TAAR1 agonist. CHO-Ga16 ATP-induced calcium, Fluo-8 fluorescence. inhibition, % at 3 µM. 2,400 tested, 39% active. AID 651952;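 active means inhibition above the plate's mean compound inhibition plus 3 SD, computed per plate, cut at about 22% in these data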;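 further: 0% = EC80 ATP with DMSO and 100% = DMSO wells without ATP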
The depositor's hits bear a star; · = no result given.

SMILES	TAAR1 agonist	CHRM4 agonist	CHRM4 antagonist	TAAR1 antag	CHRM4 PAM	TAAR1 ag conf	Ga16 ag counter	TAAR1 desensitize	Ga16 nonsel ant
Cc1cccc(CCNCc2cc3cccc(C)c3[nH]c2=O)c1	20.1	14.8	-14.1	8.1	-1.8	·	·	·	·
CC(C)c1ccc(N2C(=O)NC(=O)/C(=C/C=C/c3ccco3)C2=O)cc1	25.7	3.5	1.1	47.7	9.5	·	·	·	·
CN1C(=O)C(=CN2CCN(C(=O)c3ccco3)CC2)C(=O)N(C)C1=S	53.3*	0.0	9.9	-8.7	10.4	74.7*	6.4	21.3	-1.3
CCC(C)n1c(O)c(C=NCCc2ccccc2)c(=O)[nH]c1=S (stereo not given)	68.8*	2.9	5.2	5.1	-2.1	59.9*	1.2	14.1	7.7
O=[N+]([O-])c1ccc(N2CCOCC2)c2c1no[n+]2[O-]	4.9	2.2	1.3	-19.0	6.2	·	·	·	·
CCCCn1c(O)c(C(CC)=NCCc2ccccc2)c(=O)[nH]c1=O	58.0*	7.1	6.3	70.0*	-8.0	68.4*	6.9	42.6	23.4*
CCC(=NCCc1ccccc1)c1c(O)n(C)c(=O)n(C)c1=O	62.4*	18.6	-6.5	-3.2	-5.9	60.6*	10.2	40.0	32.2*
CCCCCc1nc2c(c(=O)c3ccccc3n2C)c(=O)n1C1CCCCCC1	124.5*	0.8	2.2	84.9*	-1.8	121.7*	95.9*	92.9*	84.6*
NCCc1ccc(O)cc1	118.2*	1.1	-8.3	88.9*	5.5	98.7*	2.7	94.2*	1.3
O=P1(c2ccccc2)CC=CC1	3.2	0.8	-19.8	-3.7	14.2	·	·	·	·
CC(C)(C)C1(CCO)C(=O)NC(=S)NC1=O	1.7	0.9	-15.9	-10.2	9.8	·	·	·	·
O=C1NC(=O)N(Cc2ccc(F)cc2)C(=O)/C1=C\C=C\c1ccco1	17.1	6.9	16.5	29.7	-7.7	·	·	·	·
COc1ccc(CNCCc2ccc(Cl)cc2)c(OC)c1OC	65.3*	5.3	-5.1	-24.9	-2.3	75.8*	25.5*	39.4	9.0
Cc1cc(C)cc(N2C(=O)NC(=O)/C(=C\C=C\c3ccco3)C2=O)c1	50.3*	4.1	-2.2	23.1	13.6	72.4*	47.2*	40.4	15.8
Cc1cccc(CNCCc2c[nH]c3ccccc23)c1	7.0	14.5	10.3	10.2	-8.2	·	·	·	·
N[C@@H]1C[C@H]1c1ccccc1	80.0*	-0.1	6.3	78.2*	-4.0	98.6*	9.9	85.8*	-2.0
C=CCn1c(O)c(C(CC)=NCCc2ccccc2)c(=O)[nH]c1=O	73.6*	7.8	-24.2	29.9	5.4	77.9*	4.8	40.2	4.9
c1ccc2c(c1)CC1CNCc3cccc(c31)S2 (stereo not given)	72.8*	2.3	-8.0	6.2	6.1	93.4*	4.5	79.0*	-3.4
CN1CN(c2ccccc2)C2(CCN(CCCSc3ccccc3NC(=O)/C=C/c3ccccc3)CC2)C1=O	122.2*	109.9*	58.8*	101.8*	-13.0	125.2*	97.3*	106.6*	96.6*
CCOC(=O)[C@]12Cc3c(cc(OC)c(OC)c3OC)[C@H]1N(C)C(=O)c1ccccc12	1.9	0.8	-4.5	0.0	10.5	·	·	·	·
Nc1c(C(=O)NCCc2ccccc2)c2nc3ccccc3nc2n1CCN1CCOCC1	71.1*	8.5	5.5	73.6*	-14.5	31.9	13.0*	47.1	43.3*
CC1C(=O)CC2(C(C)C)CC12 (stereo not given)	1.9	0.6	-10.5	-23.4	7.3	·	·	·	·
CCc1ccc(N2C(=O)NC(=O)/C(=C\C=C\c3ccco3)C2=O)cc1	73.2*	3.3	9.4	42.2	14.6	66.7*	26.0*	69.3*	18.7
Cc1ccccc1CCNCc1ccc(Br)cc1	70.5*	8.1	-18.2	50.1*	1.6	93.0*	13.7*	66.6*	11.9
O=C1NCN(c2ccccc2)C12CCN(C(c1nnnn1-c1ccc3c(c1)OCCO3)C1CC1)CC2 (stereo not given)	11.8	2.3	10.7	9.4	-5.7	·	·	·	·
SMILES	TAAR1 agonist	CHRM4 agonist	CHRM4 antagonist	TAAR1 antag	CHRM4 PAM	TAAR1 ag conf	Ga16 ag counter	TAAR1 desensitize	Ga16 nonsel ant
COc1ccc2[nH]c3c(c2c1)CCNC3C (stereo not given)	1.6	1.5	8.5	-36.9	-0.3	·	·	·	·
Nc1ccc2nonc2c1[N+](=O)[O-]	72.4*	8.9	11.3	23.1	-9.4	2.9	24.9*	4.5	9.0
Cc1ccc2cc(CNCCc3ccccc3C)c(=O)[nH]c2c1	75.5*	0.4	2.4	80.8*	-5.5	83.3*	4.0	92.3*	2.8
COc1ccccc1CNCCc1cccc(Cl)c1	6.4	4.3	-5.6	3.9	-2.3	·	·	·	·
O=C1C2CC=CCC2C(=O)N1SC(Cl)(Cl)Cl (stereo not given)	57.4*	·	·	53.8*	·	42.9*	25.8*	55.0*	48.9*
COc1ccc2[nH]c3c(c2c1)CCNC3	44.3*	0.9	0.1	-14.5	-5.1	59.2*	0.3	27.4	5.3
Cc1cccc(CCNCc2cc3cc(C)cc(C)c3[nH]c2=O)c1	107.6*	1.1	11.5	77.9*	0.2	101.8*	3.0	90.4*	-0.1
CCOC(=O)C1CCN(C=C2C(=O)N(C)C(=S)N(C)C2=O)CC1	2.7	0.6	-5.9	-5.0	14.2	·	·	·	·
CCOC(=O)[C@]12Cc3cc(OC)ccc3[C@H]1N(CCC(=O)OC)C(=O)c1cc(OC)ccc12	0.2	0.7	6.9	-9.8	-3.8	·	·	·	·
Cc1cc(C(=O)OC(C)C(=O)Nc2ccccc2)c(C)n1C1CC1 (stereo not given)	-1.2	0.9	-7.9	-39.0	2.1	·	·	·	·
Cc1ccc(S(=O)(=O)N2Cc3cc(N4CCOCC4)ccc3-n3nncc3C2)cc1	4.8	-0.1	-4.0	-0.2	3.9	·	·	·	·
CNC(=O)C[C@H]1CC[C@@H]2NC[C@H](O)COC[C@H]2O1	1.0	1.2	-10.1	-12.0	6.5	·	·	·	·
COc1ccc2c(CCN)c[nH]c2c1	52.0*	1.4	7.7	6.3	21.4	79.8*	0.8	44.6	10.2
NC(Cc1ccccc1)c1nn[nH]n1 (stereo not given)	2.0	-0.1	-2.0	-24.8	-0.1	·	·	·	·
CC(Cc1ccccc1)NC(=O)/C=C/C(=O)O (stereo not given)	·	0.2	5.2	·	1.9	·	1.7	·	1.7
